This is an account of results in ChEMBL document CHEMBL3259808, “Optimization of antitrypanosomatid agents: identification of nonmutagenic drug candidates with in vivo activity” (J Med Chem, 2014).

Series [1] concerns Trypanosoma cruzi. The experiment in a line: Antitrypanosomal activity against Trypanosoma cruzi Tulahuen 2 epimastigotes assessed as growth inhibition after 5 days. The series is classed as functional, organism-based. The conditions noted are these: Trypanosoma cruzi, Tulahuen 2, 120 h. In outline: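 Epimastigotes were grown axenically at 28 °C in BHI-tryptose with 5% FBS and seeded from a 5–7 day culture at 1 × 10⁶ cells/mL. Drug from a DMSO stock was added (final DMSO ≤0.4%; the control contained 0.4% DMSO). Duplicates were run. A600 was read at day 5, and % inhibition was calculated relative to day-0 and control readings. IC50 = concentration that halves the absorbance ratio.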

Series [2] in a line: Selectivity index, ratio of IC50 for human RBC to IC50 for Trypanosoma cruzi Sylvio X-10 amastigotes. An outline of the steps: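 Hemolysis: washed human erythrocytes (2% w/v in PBS) incubated 24 h at 37 °C with compound at final 50, 100 and 200 μM. Ten replicates per concentration. Hemoglobin release read at 405 nm against water lysis as 100%; amphotericin B 1.5 μM was the positive control. SI = IC50 red cells / parasite IC50 (Sylvio X-10 amastigotes or Tulahuen 2 epimastigotes).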

Series [3] deals with Trypanosoma cruzi. Put plainly: Antitrypanosomal activity against Trypanosoma cruzi Sylvio X-10 amastigotes infected in African green monkey Vero cells assessed as eradication of amastigotes at 5 uM after 5 days by optical microscopic analysis. The series is classed as functional, organism-based. Conditions: in the assay text read “after 72 hrs” for “after 5 days”. In outline: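 VERO cells infected with Sylvio X-10 parasites were treated with 5 μM compound and examined by optic microscopy after 72 h of incubation for intracellular amastigotes and trypomastigotes.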

Series [4] concerns Trypanosoma cruzi. Put plainly: Antitrypanosomal activity against Trypanosoma cruzi Y trypomastigotes assessed as growth inhibition at 25 uM after 48 hrs by microscopic analysis relative to control. The series is classed as functional. The conditions noted are these: read-out: GI. In outline:
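Blood was collected by cardiac puncture, with sodium citrate, from BALB/c mice 7 days after infection. Compound was dissolved in minimal DMSO and diluted in PBS (final 25 μM). Drug solution was mixed with infected blood (about 10⁶ parasites/mL) in triplicate, shaken 10 min at room temperature, then held at 4 °C for 48 h. Parasites were counted microscopically against untreated infected blood. Gentian violet 250 μg/mL was the reference.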

Series [5] has as its system Salmonella typhimurium. Put plainly: Mutagenic activity in Salmonella typhimurium TA98 at 5 to 400 ug/plate by Ames test in presence of mouse liver S9 fraction. The series is classed as toxicity, organism-based. The conditions noted are these: salmonella enterica subsp. enterica serovar typhimurium. An outline of the steps:
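Ames plate-incorporation assay with S. typhimurium TA98 in Vogel-Bonner E minimal glucose agar. Toxicity toward the bacteria was checked first. DMSO solutions were run in triplicate at five consecutive third-dilutions, starting at the highest non-toxic dose. Positive controls were 4-nitro-o-phenylenediamine (20.0 μg/plate) and 2-aminofluorene (10.0 μg/plate); DMSO was the negative control. Revertants were counted manually. A compound was called mutagenic when revertants were at least twice the negative control at two or more consecutive doses.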

Series [6] has as its system Salmonella typhimurium. The experiment in a line: Mutagenic activity in Salmonella typhimurium TA102 at 3.09 to 250 ug/plate by Ames test. The series is classed as toxicity, organism-based. Conditions: salmonella enterica subsp. enterica serovar typhimurium. An outline of the steps: (§1)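 Direct plate incubation on minimal glucose agar (Vogel-Bonner E). Compound toxicity to the bacteria was checked first. DMSO solutions were tested at five consecutive 3-fold dilutions, starting from the highest non-toxic dose, in triplicate, without metabolic activation. DMSO served as negative control. Revertants were counted manually; mutagenic = revertants at least double the negative control at two or more consecutive doses.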
In general terms: The Ames test detects mutagens through reverse mutation in bacteria.

The subject of series [7] is Salmonella typhimurium. Put plainly: Mutagenic activity in Salmonella typhimurium TA102 at 3.09 to 250 ug/plate by Ames test in presence of mouse liver S9 fraction. The conditions noted are these: salmonella enterica subsp. enterica serovar typhimurium. The series is classed as toxicity, organism-based. An outline of the steps:
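Plate-incorporation Ames test on minimal glucose agar with 500 μL Aroclor-treated mouse liver S9 added. DMSO solutions were tested at five consecutive 3-fold dilutions from the highest non-toxic dose, in triplicate, with a DMSO negative control. Revertants were counted manually; a compound was scored mutagenic when revertants were at least twice the negative control for two or more consecutive doses.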

In series [8] the test system is Salmonella typhimurium. Put plainly: Mutagenic activity in Salmonella typhimurium TA1535 at 3.09 to 250 ug/plate by Ames test. The series is classed as toxicity, organism-based. Conditions: salmonella enterica subsp. enterica serovar typhimurium. In outline: as §1
Series [9] is described as follows: Stability of the compound in aqueous solution assessed as compound remaining at 1 mM at pH 6 after 1 hr by TLC analysis. The series is classed as physicochemical. Conditions: aqueous solution, pH 6; read-out: Stability. An outline of the steps: (§2)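 DMSO stocks diluted to final 1 mM in KCl·HCl pH 1.0, citrate pH 6.0, Tris·HCl pH 7.4 or borax·HCl pH 9.0 buffer. Incubated 1 h at 37 °C, then ethyl acetate extracts checked by TLC for decomposition products.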

Series [10] is described as follows: Stability of the compound in aqueous solution assessed as compound remaining at 1 mM at pH 1 after 1 hr by TLC analysis. The series is classed as physicochemical. Conditions: read-out: Stability. In outline: as §2
Series [11] is described as follows: Stability of the compound in aqueous solution assessed as compound remaining at 1 mM at 37 degC after 1 hr by TLC analysis in presence of rat liver microsomal fraction. The conditions noted are these: microsomes, 1000 µM. An outline of the steps:
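Rat liver cytosolic (100 000g supernatant) and microsomal (100 000g pellet, washed and resuspended in Tris·HCl) fractions, fresh or stored at −80 °C; protein measured by BCA. Compound incubated with the fraction 1 h at 37 °C and analysed by TLC of extracts.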

The nature of series [12]: Stability of the compound in eumulgin HRE 40, sodium oleate, soya phosphatidylcholine, cholesterol, and phosphate buffer at pH 7.4 at 4 degC. The series is classed as physicochemical. An outline of the steps:
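Storage stability of the compound in vehicle V2, a microemulsion of surfactant (Eumulgin HRE 40/sodium oleate/soya phosphatidylcholine, 10%), cholesterol oil phase (10%) and pH 7.4 phosphate buffer (80%), followed over 1 week at 4 °C.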

In series [13] the test system is Trypanosoma cruzi. Put plainly: Antitrypanosomal activity against Trypanosoma cruzi CL Brener infected in BALB/c mouse assessed as peak of maximum parasitemia at 107 umol/kg/day, po for 14 days administered in saline and tween 80 measured up to 60 days relative to control. The series is classed as functional. An outline of the steps:
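Male BALB/c mice (30 days old, 25–30 g, SPF) were infected i.p. with 10³ blood trypomastigotes, n = 8/group. Daily oral gavage in saline/Tween 80 (4:1) ran for 14 days from day 6 post-infection; controls received vehicle only. Parasitemia was counted weekly in tail-vein blood by hemocytometer for 60 days, and survival was recorded.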

In series [14] the test system is Trypanosoma cruzi. The experiment in a line: Antitrypanosomal activity against Trypanosoma cruzi CL Brener infected in BALB/c mouse assessed as mouse survival at 107 umol/kg/day, po for 14 days administered in saline and tween 80 measured up to 60 days relative to control. The series is classed as functional. In outline: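 Male BALB/c mice (30 days old, 25–30 g, SPF) infected i.p.; daily intragastric gavage for 14 days, starting day 6 postinfection, in saline/Tween 80 (4:1 v/v); n = 8/group; vehicle-only control. Parasitemia counted by hemocytometer in tail-vein blood; survival followed to 65 days postinfection.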

Series [15] relates to Trypanosoma cruzi. The experiment in a line: Antitrypanosomal activity against Trypanosoma cruzi CL Brener infected in BALB/c mouse assessed as mouse survival at 214 umol/kg/day, po for 14 days administered in cholesterol/surfactant/phosphate buffer measured up to 60 days relative to control. The series is classed as functional. An outline of the steps:
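Infected male BALB/c mice (30 days old, 25–30 g) were gavaged daily from day 6 postinfection for 14 days. Vehicle was a microemulsion of 10% cholesterol, 10% surfactant (soya phosphatidylcholine/sodium oleate/polyoxyl-40 hydrogenated castor oil) and 80% phosphate buffer pH 7.4. n = 7/group, with vehicle controls. Tail-vein parasitemia was taken weekly for 60 days and mortality recorded.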

Active and inactive are the calls of the source. The calls are words filed in the database; no cut-off is given here. A value given as a limit tells only on which side of the number the result lay.

The IC50 is the concentration needed to halve the response being measured.

With `Br.C=CCn1c(-c2ccc(Cl)cc2)cs\c1=N/N=C/C=C/c1ccco1.O`, in the series on Trypanosoma cruzi [1], the IC50 stood at 1.3 µM. In addition, the Ratio IC50 in [2] was more than 234. Further, the result in the series with Trypanosoma cruzi [3] was Active. The inhibition of growth at 25 µM in the series on Trypanosoma cruzi [4] is 70%. Moreover, the Activity result in the series with Salmonella typhimurium [5], in the series with Salmonella typhimurium [6], with Salmonella typhimurium [7] and in the series with Salmonella typhimurium [8] was “Non-toxic” each time. Also, the results for the remaining at 1 h, 1000 µM in [9] and in series [10] were more than 95% and 90%, respectively. For the same compound, the Stability entry in series [11] and in series [12] was “Stable” throughout. Besides, in the series on Trypanosoma cruzi [13], the Time turned out to be 26 days. Further, the survival at 107 µmol/kg with Trypanosoma cruzi [14] stood at 75%. In the series with Trypanosoma cruzi [15], the survival at 214 µmol/kg was 100%.
